Hits are enriched below; roughly 2.3% of the tested compounds scored in any of these assays.
V1R ag counter: agonists of human V1a receptor, primary screen, counter-screen for OXTR agonist project, fluorescence, CHO-V1R cells; activation, % at 3 µM; 320,000 compounds, 0.25% hits; Fluo-8 calcium fluorescence, agonist mode; 0% DMSO, 100% 3 nM vasopressin; Vasopressin V1a receptor (Homo sapiens), P37288;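 active means activation above the mean activation of all tested compounds plus 3 SD, per screening run, cut at about 20% in these data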;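 further: signal is peak over basal fluorescence ratio across a 100 second FLIPR read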
TAAR1 antagonist: human TAAR1 antagonists, primary screen, Fluo-8 calcium fluorescence, CHO RD-HGA16 cells; Trace amine-associated receptor 1 (Homo sapiens), Q96RJ0; antagonist; inhibition, % at 3 µM; 360,000 compounds, 1.5% hits; AID 624466, 2012;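 active means inhibition above a per-plate cutoff, the mean inhibition of test compounds on that plate plus 3 SD, cut at about 49% in these data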;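 further: 0% = DMSO plus EC80 beta-PEA response and 100% = DMSO alone without agonist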
Target sequence (Q96RJ0 whole entry, looked up): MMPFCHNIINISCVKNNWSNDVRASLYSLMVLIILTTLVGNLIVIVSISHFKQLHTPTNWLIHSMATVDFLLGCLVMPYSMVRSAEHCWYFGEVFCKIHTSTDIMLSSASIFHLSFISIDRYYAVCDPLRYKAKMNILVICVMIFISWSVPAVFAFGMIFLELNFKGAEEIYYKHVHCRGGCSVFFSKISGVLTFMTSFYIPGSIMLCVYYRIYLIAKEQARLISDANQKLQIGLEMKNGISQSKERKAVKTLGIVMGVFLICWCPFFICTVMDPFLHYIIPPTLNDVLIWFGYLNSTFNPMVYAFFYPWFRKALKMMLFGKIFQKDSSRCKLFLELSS
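System: CHO RD-HGA16 cells bearing hTAAR1. Reagent: EC80 β-phenethylamine stimulus. Schedule: seeding 17-24 h prior, 75-min 37 °C, 30-min RT dye loading. Signal: Fluo-8 intracellular calcium dye fluorescence, real-time kinetic reads. Read-out: % inhibition from peak post-agonist over basal fluorescence ratio. Benchmarks: vehicle wells and EC80 agonist wells. Replicates: n of 1.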
OXTR potentiator: human OXTR potentiators, primary screen, fluorescence, CHO-OTR cells, Fluo-8 calcium | Fluo-8 calcium fluorescence, potentiator mode; 0% = oxytocin EC15, 100% = EC100 | activation, % at 3 µM | 320,000 compounds, 0.061% hits | AID 2445, 2010;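 active means activation above that plate's cutoff, the mean activation of tested compounds plus 3 SD, cut at about 6.6% in these data, passing the limit was not always enough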;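 further: 100% uses oxytocin at 75 nM as the full agonist control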
Target sequence (P30559 whole entry, looked up): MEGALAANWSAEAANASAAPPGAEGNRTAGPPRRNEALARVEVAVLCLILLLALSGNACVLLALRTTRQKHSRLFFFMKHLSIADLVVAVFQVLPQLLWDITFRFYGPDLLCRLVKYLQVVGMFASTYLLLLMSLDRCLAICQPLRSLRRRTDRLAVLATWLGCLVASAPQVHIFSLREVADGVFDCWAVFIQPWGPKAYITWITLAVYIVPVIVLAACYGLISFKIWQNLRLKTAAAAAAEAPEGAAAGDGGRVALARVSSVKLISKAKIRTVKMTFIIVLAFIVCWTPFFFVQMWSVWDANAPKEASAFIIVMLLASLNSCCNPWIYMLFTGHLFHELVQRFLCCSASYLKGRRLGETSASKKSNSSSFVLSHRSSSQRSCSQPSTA
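Assay system: CHO cell line stably expressing human OTR | Also added: Oxytocin at about EC15, sub-maximal agonist stimulus | Times: Compound 6 min at room temperature before oxytocin, 100 s read | Measured by: Fluo-8 intracellular calcium fluorescence, ex 470-495, em 515-575 nm | Controls: EC15 oxytocin alone as 0%, 75 nM oxytocin as 100%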
TAAR1 ag: human TAAR1 agonists, primary screen, Fluo-8 calcium fluorescence, CHO RD-HGA16 cells; Trace amine-associated receptor 1 (Homo sapiens), Q96RJ0; vehicle wells 0%, saturating PEA agonist 100%; activation, % at 3 µM; 360,000 compounds, 0.99% hits; AID 624467, 2012;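 active means activation above the mean activation of all test compounds in the run plus 3 SD, cut at about 38% in these data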
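System: CHO RD-HGA16 cells carrying human TAAR1 plus Gα16; Incubation: 17-24 h seeding, 75 min 37 °C dye, 30 min RT; Measured by: Fluo-8 fluorescence, 5 s baseline then 140 s kinetic read; Control set: DMSO and PEA EC100; Replication: single well for each compound.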
OXTR agonist: human OXTR agonists, primary screen, fluorescence, CHO-OTR cells, Fluo-8 calcium. Oxytocin receptor (Homo sapiens), P30559. Fluo-8 calcium fluorescence; normalized: DMSO 0%, oxytocin 100%. activation, % at 3 µM. 320,000 compounds, 0.32% hits. AID 2435, 2010;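 active means activation above the mean of all tested compounds plus 3 SD, cutoff set per screening run, cut at about 20% in these data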;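 further: peak over basal fluorescence ratio from a 100 s FLIPR kinetic read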
* hit, by the source's call; . = no result given.

SMILES	V1R ag counter	TAAR1 antagonist	OXTR potentiator	TAAR1 ag	OXTR agonist
Cc1ccc(C(=O)OCC(=O)N2CCCC2)cc1	0.5	-17.5	-10.6	-0.7	0.0
C[C@H]1CN([C@@H](C)CO)C(=O)c2cccc(NC(=O)c3nc4ccccc4s3)c2O[C@H]1CN(C)C(=O)Nc1ccc(F)cc1	1.9	55.3*	-7.2	32.8	2.9
C/C(=N/NS(=O)(=O)c1ccc(Br)cc1)c1ccc(NC(=O)c2ccc(C)o2)cc1	3.5	11.1	-11.1	38.5*	5.6
O=C(CCSCc1ccc(Cl)cc1)NCCC1=CCCCC1	0.0	-0.4	-4.7	4.5	-1.7
CCN(CC)c1ccc(-c2c(C#N)c(N)nc(OC)c2C#N)cc1	4.1	56.5*	-10.0	32.6	4.7
CC(C)(C)OC(=O)NCCCCCNC(=O)c1nc[nH]c1C(=O)NCc1ccc(CNC(=O)OC(C)(C)C)cc1	7.0	81.0*	-8.0	23.3	5.7
O=C(N[C@H](C(=O)N1CCC[C@H]1C(=O)NCCc1ccccc1Cl)c1ccccc1)c1ccc(Cl)c(Cl)c1	.	44.0	.	4.3	.
Cc1ccc2c(c1)C(=O)C(=O)N2Cc1ccc(C(F)(F)F)cc1	0.9	55.5*	-5.4	13.6	-0.2
COc1cccc(NC(=O)c2oc3ccc(S(=O)(=O)N4CCOCC4)cc3c2C)c1	4.0	52.1*	-1.9	18.9	-0.2
O=C(Nc1nc(-c2ccc(S(=O)(=O)N3CCCC3)cc2)cs1)C1COc2ccccc2O1 (stereo not drawn)	2.2	56.6*	-7.8	23.2	1.1
CCN1CCN(c2ccc(N3CCN(C(=O)c4ccc(Br)o4)CC3)nn2)CC1	-0.5	-13.2	-0.3	1.5	1.2
COc1ccc(NC(=O)c2ccc(CN3CCN(c4ccccc4)CC3)cc2)cc1	9.7	22.4	-18.4	39.9*	12.9
Cc1ccc(S(=O)(=O)N(C)C)cc1NC(=O)COc1ccccc1C(=O)Nc1ccccc1	3.8	54.8*	-13.6	14.0	1.6
Cc1cc(OCc2cc(C(=O)N3CCN(CC4CC4)CC3)no2)cc(C)c1Cl	10.8	-5.7	-6.9	4.4	5.0
CC(C)C(NC(=O)c1ccc(Cl)cc1Cl)C(=O)N1CCC1 (stereo not drawn)	-0.1	-7.8	-4.8	-0.7	-0.7
Cc1c(CN2CCC(CO)(CCOc3ccccc3)CC2)[nH]c2c(Cl)cccc12	8.3	25.9	-16.9	41.4*	13.5
COc1ccc(C(=O)Nc2ccc(-c3ccc(C)o3)cc2)cc1S(=O)(=O)N1CCOCC1	3.2	67.8*	-17.4	17.4	-0.5
Cc1c(C(=O)NCC2COc3ccccc3O2)oc2ccc(S(=O)(=O)N3CCOCC3)cc12 (stereo not drawn)	6.2	58.1*	-9.2	33.3	8.2
COC(=O)c1cnc(Nc2nc(C(N)Cc3ccc(OC)cc3)cs2)nc1C(F)(F)F (stereo not drawn)	.	15.8	.	44.9*	.
CN(CC(=O)Nc1ccccc1C(F)(F)F)C(=O)C1CC1	0.0	-5.4	0.0	8.4	0.2
CCN(CC)C(=S)SSC(=S)N(CC)CC	9.9	31.8	-1.4	47.3*	2.9
Cn1nc(N)c2c(-c3ccc(Cl)cc3)c(C#N)c(N)nc21	1.2	-0.6	-3.6	0.2	1.1
CN1C(=O)CSc2ccc(NC(=O)N3CCN(c4ccccn4)CC3)cc21	0.3	6.8	-6.5	5.5	0.2
CCOc1ccc(CCNC(=O)c2c(C)noc2C)cc1OCC	0.9	-2.8	2.4	0.8	0.7
COc1ccc(CNC(=O)Nc2nc(C(N)Cc3ccc(C(F)(F)F)cc3)cs2)cc1 (stereo not drawn)	.	48.9*	.	43.9*	.
SMILES	V1R ag counter	TAAR1 antagonist	OXTR potentiator	TAAR1 ag	OXTR agonist
C[C@H](CO)N1C[C@H](C)[C@@H](CN(C)CC2CC2)Oc2c(NC(=O)C3CC3)cccc2C1=O	.	-4.6	.	6.6	.
Cc1ccc(CNC(=O)CCSCc2cccc(F)c2)cc1	-1.7	-17.4	0.1	-1.0	-2.6
COc1cccc(C=NNc2nc3ccccc3s2)c1OC	.	-2.3	.	4.5	.
COc1cc(C=C2C(=O)C=CC2=O)ccc1O	.	36.8	.	43.3*	.
CC(SCc1nc2sc3c(c2c(=O)[nH]1)CCCC3)C(=O)Nc1ccccn1 (stereo not drawn)	1.7	-1.5	-2.4	3.9	1.2
Cc1cc(C(=O)COC(=O)C2=COCCO2)c(C)n1-c1ccc2c(c1)OCO2	2.6	14.8	-15.4	4.4	1.5
Cc1ccc(Sc2ccc(S(=O)(=O)Nc3ccc(C(=O)O)cc3)cc2)cc1C	20.9*	56.5*	-12.8	20.9	25.3*
COc1cc2ccc(-c3ccc4ccccc4n3)cc2cc1OC	.	58.4*	.	10.2	.
COc1ccc(NC(=O)c2cc(-c3ccco3)nc3ccccc23)cc1	-0.1	16.0	-9.8	6.0	0.9
O=C(c1cc(=O)[nH]c2ccccc12)N1CCN(S(=O)(=O)c2ccc(Cl)cc2)CC1	-0.2	58.8*	4.8	29.6	-0.1
Cc1nc2c(c(=O)c3ccccc3n2C)c(=O)n1C1CCCC1	.	11.4	.	11.4	.
CCC(C)N=CC1=C(O)CC(c2ccccc2)CC1=O (stereo not drawn)	-0.4	14.4	2.1	0.9	-0.8
CC1CCCCC12NC(=O)N(CC(=O)Nc1sccc1C(N)=O)C2=O (stereo not drawn)	0.3	-19.7	-4.2	5.6	-0.5
COCCN1C(=O)/C(=C/c2ccc(OCc3ccc(C(=O)O)cc3)c(OC)c2)SC1=Nc1ccccc1	1.3	72.9*	-8.7	19.3	1.4
COc1cc(/C=C2\SC(=Nc3ccccc3)N(Cc3ccco3)C2=O)ccc1OC(C)C(=O)O (stereo not drawn)	0.5	-15.1	3.2	4.2	-1.9
Cc1cccc(C(=O)NC(=S)NNC(=O)c2cccs2)c1	25.8*	61.1*	-8.1	128.7*	35.8*
O=S(=O)(Nc1ccccc1)c1ccc(Oc2ncc(C(F)(F)F)cc2Cl)cc1	21.8*	69.2*	-24.7	37.5*	30.4*
CCc1cccc(NC(=O)C2CCN(c3ncnc4sc(C)c(C)c34)CC2)c1	0.6	53.0*	-9.4	8.8	-0.7

Bioassay records: PubChem BioAssay, The Scripps Research Institute Molecular Screening Center
